In ChEMBL document CHEMBL1255250, “Microbicidal properties and cytocidal selectivity of rhesus macaque theta defensins” (Antimicrob Agents Chemother, 2008):
Activity calls are given as the source filed them. The calls are words filed in the database; no cut-off is given here.

Columns and labels:
Staphylococcus aureus [1] = test: Microbicidal activity against Staphylococcus aureus 502a; assay type: functional
How it was run: (§1)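 Log-phase organisms (1–2 × 10^6 CFU/ml) were exposed to serially diluted peptide (0.05–10.0 μg/ml final) in 10 mM PIPES, pH 7.4, with 5 mM glucose for 2 h at 37°C. Aliquots were serially diluted 1:10 to 1:10^6 in Trypticase soy or Sabouraud broth and grown 24–48 h at 37°C. MMC was the lowest concentration giving 99.9% viability loss in at least two experiments.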

[2] = Toxicity in human Erythrocyte assessed as concentration required to achieve 3% hemolysis; assay type: cell-based
Escherichia coli [3] = test: Microbicidal activity against Escherichia coli ML35; assay type: functional; how it was run: as §1
Candida albicans [4] = test: Microbicidal activity against Candida albicans 16820; assay type: functional; how it was run: as §1
Staphylococcus aureus [5] = test: Microbicidal activity against Staphylococcus aureus 502a at 5 ug/ml in presence of <= 80 mM NaCl; assay type: functional, organism-based
How it was run: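 S. aureus in log phase was incubated with 5 μg/ml peptide in 10 mM PIPES, pH 7.4, containing increasing NaCl for 2 h at 37°C. Killing was determined by colony counting and expressed as a percentage of killing in buffer alone.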

Candida albicans [6] = test: Microbicidal activity against Candida albicans 16820 using PIPES buffer in presence of NaCl; assay type: functional, organism-based
How it was run: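 Log-phase C. albicans was incubated with peptide in 10 mM PIPES, pH 7.4, supplemented with NaCl, for 2 h at 37°C. Survivors were plated on Sabouraud dextrose agar and counted after 18–24 h at 37°C.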

Staphylococcus aureus [7] = test: Microbicidal activity against Staphylococcus aureus 502a using 10 mM PIPES buffer in presence of 154 mM NaCl; assay type: functional, organism-based
How it was run: (§2)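 Log-phase S. aureus was exposed to increasing peptide concentrations for 2 h at 37°C. Buffer was 10 mM PIPES, Tris-HCl or sodium phosphate, pH 7.4, with or without 154 mM NaCl. Killing was read by colony counting.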

Staphylococcus aureus [8] = test: Microbicidal activity against Staphylococcus aureus 502a using 10 mM Tris-HCl buffer in presence of 154 mM NaCl; assay type: functional, organism-based; how it was run: as §2
Staphylococcus aureus [9] = test: Microbicidal activity against Staphylococcus aureus 502a using 10 mM sodium phosphate buffer in presence of 154 mM NaCl; assay type: functional, organism-based; how it was run: as §2
Staphylococcus aureus [10] = test: Microbicidal activity against Staphylococcus aureus 502a in presence of 1.2 mM Calcium ions; assay type: functional, organism-based
Escherichia coli [11] = test: Microbicidal activity against Escherichia coli ML35 in presence of 1.2 mM Calcium ions; assay type: functional, organism-based
How it was run: (§3)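 Log-phase E. coli ML35 or C. albicans was incubated with increasing peptide concentrations in 10 mM PIPES, pH 7.4. The buffer contained 1.2 mM CaCl2 and 0.8 mM MgCl2, or no added divalent salts. Incubation was 2 h at 37°C, and survivors were counted as colonies.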

Staphylococcus aureus [12] = test: Microbicidal activity against Staphylococcus aureus 502a in presence of 0.8 mM Magnesium ions; assay type: functional, organism-based
Escherichia coli [13] = test: Microbicidal activity against Escherichia coli ML35 in presence of 0.8 mM Magnesium ions; assay type: functional, organism-based; how it was run: as §3
Candida albicans [14] = test: Microbicidal activity against Candida albicans 16820 in presence of 0.8 mM Magnesium ions; assay type: functional, organism-based; how it was run: as §3
Escherichia coli [15] = test: Microbicidal activity against Escherichia coli ML35 at <=8 ug/ml in presence of 10% heat-inactivated human serum; assay type: functional, organism-based
How it was run: (§4)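 Human serum was heat-inactivated at 55°C for 30 min and clarified by centrifugation. E. coli was then exposed to a dose series of peptide in 10 mM PIPES, pH 7.4, with 10% of this serum. Killing was counted as colonies and expressed relative to incubations without serum.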

Escherichia coli [16] = test: Microbicidal activity against Escherichia coli ML35 at 16 ug/ml in presence of 10% heat-inactivated human serum; assay type: functional, organism-based; how it was run: as §4
Escherichia coli [17] = test: Microbicidal activity against Escherichia coli ML35 assessed as induction of cytoplasmic membrane permeabilization at 1 ug/ml; assay type: functional, organism-based
How it was run: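 Log-phase E. coli ML35 (1–2 × 10^6 CFU/ml) was incubated with peptide (0–8 μg/ml final) in 10 mM PIPES, pH 7.4, containing 3 mM ONPG. ONPG hydrolysis was followed at 405 nm for 60 min. The rate was taken as the highest kinetic slope and corrected for peptide inhibition of β-galactosidase measured cell-free.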

[18] = Inhibition of beta-galactosidase in cell-free system assessed as inhibition of o-nitrophenyl-beta-d-galactopyranoside hydrolysis
[19] = molecular target: Beta-galactosidase (Escherichia coli) (UniProt Q8VNN2); test: Inhibition of Escherichia coli ML35 Beta-galactosidase assessed as inhibition of o-nitrophenyl-beta-d-galactopyranoside hydrolysis at 4 ug/ml
Chain of Beta-galactosidase (Escherichia coli) (Q8VNN2 whole entry, looked up): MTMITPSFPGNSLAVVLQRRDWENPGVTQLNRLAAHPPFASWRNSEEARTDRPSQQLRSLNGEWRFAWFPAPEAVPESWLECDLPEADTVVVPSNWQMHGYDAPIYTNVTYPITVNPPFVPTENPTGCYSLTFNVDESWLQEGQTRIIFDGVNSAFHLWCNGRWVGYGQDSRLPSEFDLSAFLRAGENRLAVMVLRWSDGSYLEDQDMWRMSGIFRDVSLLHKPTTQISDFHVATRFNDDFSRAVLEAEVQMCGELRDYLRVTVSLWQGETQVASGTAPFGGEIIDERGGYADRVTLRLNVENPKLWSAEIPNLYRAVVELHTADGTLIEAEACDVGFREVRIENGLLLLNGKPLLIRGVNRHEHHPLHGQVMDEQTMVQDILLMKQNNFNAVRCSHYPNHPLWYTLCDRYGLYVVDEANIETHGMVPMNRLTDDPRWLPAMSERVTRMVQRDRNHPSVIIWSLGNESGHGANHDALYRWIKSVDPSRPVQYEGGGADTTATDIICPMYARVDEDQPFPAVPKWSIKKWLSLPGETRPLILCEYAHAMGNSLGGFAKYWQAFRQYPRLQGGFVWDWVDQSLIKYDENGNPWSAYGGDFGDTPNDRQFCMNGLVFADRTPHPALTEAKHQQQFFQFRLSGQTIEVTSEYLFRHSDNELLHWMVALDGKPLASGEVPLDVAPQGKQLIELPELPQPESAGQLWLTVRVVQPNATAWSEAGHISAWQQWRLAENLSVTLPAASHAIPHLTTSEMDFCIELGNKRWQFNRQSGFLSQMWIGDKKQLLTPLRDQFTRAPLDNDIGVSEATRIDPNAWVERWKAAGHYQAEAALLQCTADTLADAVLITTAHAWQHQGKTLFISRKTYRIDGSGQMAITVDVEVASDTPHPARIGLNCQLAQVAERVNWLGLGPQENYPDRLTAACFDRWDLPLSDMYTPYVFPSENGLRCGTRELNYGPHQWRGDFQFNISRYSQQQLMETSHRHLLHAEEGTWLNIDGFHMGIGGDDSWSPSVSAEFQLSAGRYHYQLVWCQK

[20] = Toxicity in human Erythrocyte assessed as hemolysis at 100 ug/ml; assay type: cell-based
How it was run: (§5)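 Erythrocytes from EDTA-anticoagulated human donor blood were washed in PBS or PiBS containing 4 mM EDTA, then resuspended without EDTA at 2% (vol/vol). Cells were incubated with peptide (0.3–100 μg/ml final) for 1 h at 37°C, with or without 10% autologous serum. Supernatant A405 was expressed relative to 1% Nonidet P-40 lysis.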

[21] = Toxicity in human Erythrocyte assessed as hemolysis at 100 ug/ml in presence of 10% serum; assay type: cell-based; how it was run: as §5
Hs68 [22] = test: Cytotoxicity against human HS68 cells at <=100 ug/ml by MTT assay in presence of 0.4% FBS; assay type: cell-based
How it was run: (§6)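 HS68 fibroblasts were grown in DMEM with 10% FBS and penicillin/streptomycin at 37°C and 5% CO2. Cells were seeded at 5 × 10^3 per well for 18 h. Medium was then switched to antibiotic-free DMEM with 0.4% or 10% FBS, as each line states, and peptide was added at 0–100 μg/ml for 1 h at 37°C. Wells were refed with growth medium and read by MTT in triplicate against no-peptide wells.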

Hs68 [23] = test: Cytotoxicity against human HS68 cells at 100 ug/ml in presence of 10% FBS by MTT assay; assay type: cell-based; how it was run: as §6
Hs68 [24] = test: Cytotoxicity against human HS68 cells at 50 ug/ml by MTT assay in presence of 10% FBS; assay type: cell-based; how it was run: as §6
[25] = Selectivity index, ratio of MMC for Staphylococcus aureus 502a to hemolytic activity for human erythrocytes
Candida albicans [26] = test: Microbicidal activity against Candida albicans 16820 assessed as log reduction in microbial count at 10 ug/ml using PIPES buffer

## CC(C)C[C@H](NC(=O)[C@H](CCCNC(=N)N)NC(=O)CNC(=O)CNC(=O)[C@@H](N)CCCNC(=N)N)C(=O)N[C@H]1CSSC[C@@H](C(=O)N[C@H](C(=O)NCC(=O)N[C@@H](CCCNC(=N)N)C(N)=O)C(C)C)NC(=O)[C@H](C(C)C)NC(=O)[C@@H]2CSSC[C@H](NC(=O)[C@H](Cc3ccc(O)cc3)NC1=O)C(=O)N[C@@H](CCCNC(=N)N)C(=O)N[C@@H](CCCNC(=N)N)C(=O)N[C@@H](CCCNC(=N)N)C(=O)N[C@@H](Cc1ccccc1)C(=O)N2
Staphylococcus aureus [1]
  MMC: 0.4 µg/mL
[2]
  Activity: 0.8 µg/mL
Escherichia coli [3]
  MMC: 1 µg/mL
Candida albicans [4]
  MMC: 0.8 µg/mL
Staphylococcus aureus [5]
  Activity: Active
Candida albicans [6]
  Activity: Active
Staphylococcus aureus [7]
  Activity: Active
Staphylococcus aureus [8]
  Activity: Active
Staphylococcus aureus [9]
  Activity: Active
Staphylococcus aureus [10]
  Activity: Active
Escherichia coli [11]
  Activity: Active
Staphylococcus aureus [12]
  Activity: Active
Escherichia coli [13]
  Activity: Active
Candida albicans [14]
  Activity: inactive
Escherichia coli [15]
  Activity: inactive
Escherichia coli [16]
  Activity: Active
Escherichia coli [17]
  Activity: Active
[18]
  inhibition: Dose-dependent effect
[19]
  inhibition: 36%
[20]
  Activity: Toxic
[21]
  Activity: Toxic
Hs68 [22]
  Activity: Toxic
Hs68 [23]
  Activity: Toxic
Hs68 [24]
  Activity: Toxic
[25]
  Selectivity Index: 2
Candida albicans [26]
  FC: >3
